Laboratory results as given in ChEMBL document CHEMBL4000179, “An Orally Active Bradykinin B1 Receptor Antagonist Engineered as a Bifunctional Chimera of Sunflower Trypsin Inhibitor” (J Med Chem, 2017).
Active and inactive are the calls of the source. No cut-off for these calls is given here. Where a SMILES comes first, the peptide text is derived from it. Bridges are numbered along the chain shown (N, C = ends).

Tests used:
[1] = Stability of the compound assessed as trypsin (unknown origin)-mediated compound degradation at enzyme to peptide ratio of 1:50 after 6 hrs by HPLC-MS analysis; assay type: ADME; details: human
How it was run: (§1)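 Peptides were boiled at 100 °C, exposed to hydrochloride solution, or incubated with proteases for up to 6 h. Integrity was determined by HPLC and MS.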

[2] = Stability in 0.2 M aqueous HCl after 6 hrs by HPLC-MS analysis; assay type: physicochemical; details: read-out: Stability; how it was run: as §1
Mus musculus [3] = test: Analgesic activity in ICR mouse assessed as increase in pain response latency at 1 mg/kg,ip measured after 10 mins by hot plate assay relative to control; assay type: functional
How it was run: (§2)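 Mouse hot plate test with hind paw-licking as the nociceptive end point. Peptides were given i.p. or p.o. at several doses, with phosphate-buffered saline as the control. Response latency was compared with each animal's baseline latency and expressed as percent increment in response time.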

[4] = Stability in pH 7 phosphate buffer at 0.1 mM at 100 degC after 6 hrs by HPLC-MS analysis; assay type: physicochemical; details: read-out: Stability; how it was run: as §1
Mus musculus [5] = test: Analgesic activity in ICR mouse assessed as increase in pain response latency at 0.3 to 10 mg/kg administered through oral gavage 30 mins prior to test by hot plate assay relative to control; assay type: functional; how it was run: as §2
Serum = test: Metabolic stability in human serum after 2 hrs by UPLC method; assay type: ADME, cell-free
How it was run: (§3)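 Peptides were incubated in human serum for up to 6 h, sampled at time points, and the intact fraction was expressed relative to 0 h. Runs were in triplicate, reported as mean ± SD.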

[6] = Stability of the compound assessed as pepsin (unknown origin)-mediated compound degradation at enzyme to peptide ratio of 1:50 after 6 hrs by HPLC-MS analysis; assay type: ADME; details: human; for Stability: 6 h; how it was run: as §1
HeLa = test: Cytotoxicity against human HeLa cells up to 40 uM after 24 hrs by PrestoBlue cell viability assay; assay type: cell-based
Mus musculus [7] = test: Analgesic activity in ICR mouse assessed as increase in pain response latency at 0.03 to 1 mg/kg,ip measured after 10 mins by hot plate assay relative to control; assay type: functional, organism-based; how it was run: as §2
[8] = target: T1, Serine protease 1 (Bos taurus) (UniProt P00760); test: Inhibition of bovine beta-trypsin up to 100 uM using BAPNA as substrate preincubated for 15 mins followed by substrate addition measured over 60 mins by spectrometric method
T1 sequence (whole entry): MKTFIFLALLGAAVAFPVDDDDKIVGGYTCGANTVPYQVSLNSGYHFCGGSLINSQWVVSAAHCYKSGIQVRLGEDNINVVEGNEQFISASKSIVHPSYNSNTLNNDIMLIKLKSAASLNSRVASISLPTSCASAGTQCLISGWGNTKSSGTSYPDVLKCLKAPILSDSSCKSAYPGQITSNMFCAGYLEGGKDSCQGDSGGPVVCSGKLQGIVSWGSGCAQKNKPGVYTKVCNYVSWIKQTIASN
How it was run: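 Trypsin activity was measured at 37°C with the chromogenic substrate BAPNA (N-α-benzoyl-DL-arginine 4-nitroanilide), reading absorbance at 405 nm. […] Runs were in triplicate, reported as mean ± SD.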

B1 bradykinin receptor = target: T2, B1 bradykinin receptor (Homo sapiens, UniProt P46663); test: Antagonist activity against bradykinin B1 receptor in human HeLa cells assessed as inhibition of Des-Arg9-BK-induced increase in intracellular Ca2+ level by Fluro-4 direct calcium dye based fluorescence assay; assay type: functional, cell-based
T2 sequence (P46663 whole entry): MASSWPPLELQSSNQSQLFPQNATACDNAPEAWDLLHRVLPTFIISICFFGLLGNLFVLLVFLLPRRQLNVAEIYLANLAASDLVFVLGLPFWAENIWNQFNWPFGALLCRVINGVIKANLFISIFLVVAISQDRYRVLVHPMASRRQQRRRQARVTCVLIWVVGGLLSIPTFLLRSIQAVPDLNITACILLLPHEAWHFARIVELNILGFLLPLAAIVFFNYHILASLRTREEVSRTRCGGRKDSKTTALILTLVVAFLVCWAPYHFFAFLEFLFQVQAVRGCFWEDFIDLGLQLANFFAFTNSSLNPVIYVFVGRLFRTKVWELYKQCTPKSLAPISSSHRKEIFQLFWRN
How it was run: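 HeLa cells were pre-loaded with fluo-4 Direct dye and pretreated with peptide at 0 to 10 µM. B1 agonist des-Arg9-BK (100 nM) was then added to raise intracellular Ca2+, read as fluorescence change.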

[9] = Metabolic stability in human serum assessed as parent compound remaining after 6 hrs by UPLC method; assay type: ADME, cell-free; details: read-out: Stability; how it was run: as §3
[10] = Drug uptake in ICR mouse serum at 10 mg/kg, po after 4 hrs; assay type: ADME, organism-based; details: read-out: Drug uptake
How it was run: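 Peptide was given orally at 10 mg/kg, and its serum concentration was measured 4 h later.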

Mus musculus [11] = test: Analgesic activity in ICR mouse assessed as increase in pain response latency at 10 mg/kg administered through oral gavage 30 mins prior to test by hot plate assay relative to control; assay type: functional; how it was run: as §2
Serine protease 1 = target: T3, Serine protease 1 (Bos taurus, UniProt P00760); test: Inhibition of bovine beta-trypsin using BAPNA as substrate preincubated for 15 mins followed by substrate addition measured over 60 mins by Dixon plot analysis
T3 sequence (P00760 whole entry): T1 sequence (whole entry)

Row | Structure (SMILES) | Stability [1] | remaining at 6 h [2] [%] | Activity (Mus musculus [3]) [%] | remaining at 6 h, 100 µM [4] [%] | Activity (Mus musculus [5]) | Stability (Serum) | metabolised at 6 h ([6]; pepsin, read-out: Drug degradation) [%] | Activity (HeLa) | Activity (Mus musculus [7]) | inhibition [8] | Stability [6] | IC50 (B1 bradykinin receptor) [µM] | remaining at 6 h [9] [%] | concentration at 4 h [10] [µM] | Activity (Mus musculus [11]) [%] | Ki (Serine protease 1) [nM]
1 | CC(C)C[C@H](NC(=O)[C@@H]1CCCN1C(=O)[C@H](CO)NC(=O)[C@H](Cc1ccccc1)NC(=O)CNC(=O)[C@@H]1CCCN1C(=O)[C@@H]1CCCN1C(=O)[C@H](CCCN=C(N)N)NC(=O)[C@@H](N)CCCCN)C(=O)O | Stable | > 80 | 201 | > 80 | <10% | Unstable | > 50 | Non-Toxic | – | – | – | – | – | – | – | –
2 | CC[C@H](C)[C@@H]1NC(=O)[C@@H]2CCCN2C(=O)[C@@H]2CCCN2C(=O)[C@H]([C@@H](C)CC)NC(=O)[C@H](CO)NC(=O)[C@H](CCCCN)NC(=O)[C@H]([C@@H](C)O)NC(=O)[C@@H]2CSSC[C@H](NC1=O)C(=O)N[C@@H](Cc1ccccc1)C(=O)N1CCC[C@H]1C(=O)N[C@@H](CC(=O)O)C(=O)NCC(=O)N[C@@H](CCCNC(=N)N)C(=O)N2 | – | > 80 | – | > 80 | inactive | – | – | Non-Toxic | inactive | Active | – | – | – | – | – | –
3 | CC[C@H](C)[C@@H]1NC(=O)[C@@H]2CCCN2C(=O)[C@@H]2CCCN2C(=O)[C@H]([C@@H](C)CC)NC(=O)[C@H](CO)NC(=O)[C@H](CCCCN)NC(=O)[C@H]([C@@H](C)O)NC(=O)[C@@H](N)CSSC[C@@H](C(=O)N[C@@H](CCCCN)C(=O)N[C@@H](CCCNC(=N)N)C(=O)N2CCC[C@H]2C(=O)N2CCC[C@H]2C(=O)NCC(=O)N[C@@H](Cc2ccccc2)C(=O)N[C@@H](CO)C(=O)N2CCC[C@H]2C(=O)N[C@@H](CC(C)C)C(=O)O)NC1=O (H-CTKSIPPICKRPPGFSPL-OH; disulfide 1-9) | Unstable | > 80 | – | > 80 | – | – | – | Non-Toxic | – | Active | Unstable | – | – | – | – | –
4 | CC(C)C[C@@H]1NC(=O)[C@@H]2CCCN2C(=O)[C@H](CO)NC(=O)[C@H](Cc2ccccc2)NC(=O)CNC(=O)[C@@H]2CCCN2C(=O)[C@@H]2CCCN2C(=O)[C@H](CCCNC(=N)N)NC(=O)[C@H](CCCCN)NC(=O)[C@@H](NC(=O)[C@H](CCCNC(=N)N)NC(=O)CN)CSSC[C@@H](C(=O)N[C@@H](Cc2ccccc2)C(=O)N2CCC[C@H]2C(=O)N[C@@H](CC(=O)O)C(=O)O)NC1=O (H-GRCKRPPGFSPLCFPD-OH; disulfide 3-13) | Unstable | > 80 | – | > 80 | – | – | – | Non-Toxic | – | – | Unstable | – | – | – | – | –
5 | CC(C)C[C@@H]1NC(=O)[C@@H]2CCCN2C(=O)[C@H](CO)NC(=O)[C@H](Cc2ccccc2)NC(=O)CNC(=O)[C@@H]2CCCN2C(=O)[C@@H]2CCCN2C(=O)[C@H](CCCNC(=N)N)NC(=O)[C@H](CCCCN)NC(=O)[C@@H]2CSSC[C@H](NC1=O)C(=O)N[C@@H](Cc1ccccc1)C(=O)N1CCC[C@H]1C(=O)N[C@@H](CC(=O)O)C(=O)NCC(=O)N[C@@H](CCCNC(=N)N)C(=O)N2 (cyclo(CFPDGRCKRPPGFSPL); disulfide 1-7) | Unstable | > 80 | – | > 80 | – | – | – | Non-Toxic | – | inactive | Stable | 4.04 | > 90 | – | – | –
6 | CC[C@H](C)[C@@H]1NC(=O)[C@@H]2CCCN2C(=O)[C@@H]2CCCN2C(=O)[C@H]([C@@H](C)CC)NC(=O)[C@H](CO)NC(=O)[C@H](CCCCN)NC(=O)[C@H]([C@@H](C)O)NC(=O)[C@@H]2CSSC[C@H](NC1=O)C(=O)N[C@@H](CCCCN)C(=O)N[C@@H](CCCNC(=N)N)C(=O)N1CCC[C@H]1C(=O)N1CCC[C@H]1C(=O)NCC(=O)N[C@@H](Cc1ccccc1)C(=O)N[C@@H](CO)C(=O)N1CCC[C@H]1C(=O)N[C@@H](CC(C)C)C(=O)N2 (cyclo(CKRPPGFSPLCTKSIPPI); disulfide 1-11) | Stable | > 80 | 125 | > 80 | – | – | – | Non-Toxic | – | Active | Stable | 2 | > 90 | 11.5 | 71 | 5.12
